Statin myotox sup = suppressors of simvastatin-induced myotoxicity in C2C12 myotubes; rescue of ATP level, % at 7.49 µM; 330,000 compounds, 0.78% hits; ATP luminescence, 48 h; scaled: DMSO 0, geranylgeraniol control 100;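 active = mean ATP rescue above about 67%, or every replicate alone reaching that limit, limit read from the data, passing the limit was not always enough; inconclusive = no clear call, values can overlap the other calls; inactive = mean under the limit and some replicate under it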;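 also: myotubes were challenged with 10 µM simvastatin during compound exposure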
DENV2 CPE rescue = inhibitors of DENV2 cytopathic effect | DENV2-infected cells, cytopathic effect rescue, plate reader | CPE inhibition, % at 9.99 µM | AID 651640 | 350,000 compounds, 1.7% hits; in the data active = CPE inhibition above about 20%, passing the limit was not always enough; inconclusive = no clear call, values can overlap the other calls; tested in BHK-21 cells;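 also: 0% = median of neutral control wells and 100% = median of positive control wells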
E-selectin induc = induces E-selectin expression in human endothelial cells. 260,000 compounds, 0.37% hits. P16581. activation, % at 7.58 µM. HUVEC E-selectin immunofluorescence imaging; normalized: neutral wells 0, TNF-alpha wells 100;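 active = mean E-selectin-positive cell signal at least 10% of the positive control, reached in at least 60% of replicates, without over 20% cell loss; inconclusive = no rule given, readout overlaps actives, possibly toxicity-flagged; inactive = the rest, including those meeting only one limit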
Target sequence (P16581 whole entry, looked up): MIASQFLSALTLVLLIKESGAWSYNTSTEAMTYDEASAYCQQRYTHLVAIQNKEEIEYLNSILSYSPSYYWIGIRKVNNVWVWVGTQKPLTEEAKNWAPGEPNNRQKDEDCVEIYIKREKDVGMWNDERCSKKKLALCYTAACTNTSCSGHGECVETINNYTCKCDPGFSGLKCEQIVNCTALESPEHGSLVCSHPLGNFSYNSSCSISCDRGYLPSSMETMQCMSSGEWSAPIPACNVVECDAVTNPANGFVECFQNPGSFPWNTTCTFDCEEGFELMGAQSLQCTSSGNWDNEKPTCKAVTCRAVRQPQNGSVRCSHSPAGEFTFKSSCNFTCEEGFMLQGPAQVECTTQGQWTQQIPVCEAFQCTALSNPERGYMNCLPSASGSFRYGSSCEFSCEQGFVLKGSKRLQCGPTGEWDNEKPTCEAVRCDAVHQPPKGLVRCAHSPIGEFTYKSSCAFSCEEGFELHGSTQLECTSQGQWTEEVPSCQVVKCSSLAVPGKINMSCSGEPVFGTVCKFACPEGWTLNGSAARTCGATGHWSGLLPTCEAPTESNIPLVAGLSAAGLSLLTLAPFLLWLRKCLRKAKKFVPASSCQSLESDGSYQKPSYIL
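System: HUVEC / Compound: single concentration / Signal: immunofluorescence imaging / Read-out: percent E-selectin-positive cells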
Active calls of the source: *; ? = inconclusive; / = no result given. Shown are actives, neighbours in structure and some others; about 2.2% of the full set was active somewhere.

SMILES	Statin myotox sup	DENV2 CPE rescue	E-selectin induc
O=C(Cc1ccccc1)N1C[C@@H]2[C@H](c3ccccc31)[C@H](CO)N2C(=O)c1cccc(F)c1	3.3	-9.8	0.7
C[C@H](CO)N1C[C@H](C)[C@@H](CN(C)C(=O)Nc2ccc3c(c2)OCO3)Oc2ccc(NC(=O)Cn3cnnn3)cc2CC1=O	37.3	24.0*	-0.5
C=CCNC(=O)C(C#N)c1nc2ccccc2nc1N1CCCCCC1 (centres undefined)	85.7*	/	/
COc1ccc(C(=O)Nc2n[nH]c(-c3ccncc3)n2)cc1	107.0*	/	/
CCC(=O)N(C)C[C@@H]1[C@H](c2ccc(C3=CCCC3)cc2)[C@H](CO)N1C(=O)CC	-22.7	0.3	0.0
Cc1ccc(S(=O)(=O)Nc2ccc3c(c2)C(=O)N([C@H](C)CO)C[C@@H](C)[C@H](CN(C)CC2CC2)OCCCC[C@@H](C)O3)cc1	22.9	1.2	-0.1
O=C(C[C@H]1C=C[C@H](NC(=O)C2CCC2)[C@H](CO)O1)NCC1CC1	-0.6	-5.5	0.0
Cc1ccc(S(=O)(=O)N(C)C[C@@H]2Oc3cc(C4=CCCC4)ccc3S(=O)(=O)N([C@H](C)CO)C[C@H]2C)cc1	-85.3	79.1*	-0.2
Cc1ccc(SCc2c(C(=O)N/N=C/c3ccoc3)nnn2-c2nonc2N)cc1	9.0	1.3	/
CCN(CC)S(=O)(=O)c1cccc(C(=O)NCC2(N3CCOCC3)CCCCC2)c1	-7.6	95.5*	0.8
Cc1noc(C)c1NC(=O)Nc1ccc2c(c1)CC(=O)N([C@@H](C)CO)C[C@@H](C)[C@@H](CN(C)C(=O)NC1CCCCC1)O2	9.6	-5.2	0.2
COc1ccc(Cl)cc1NC(=O)C1COc2ccccc2O1 (centres undefined)	/	-4.8	/
C[C@H](NC(=O)[C@H]1[C@H](CO)[C@H]2Cn3c(ccc(C4=CCCC4)c3=O)[C@H]2N1C)c1ccccc1	1.8	0.0	0.1
C[C@H](CO)N1C[C@H](C)[C@H](CN(C)Cc2ccc(C(F)(F)F)cc2)OCCCC[C@H](C)Oc2ccc(NC(=O)c3ccccc3)cc2C1=O	/	1.2	0.0
CCOC(=O)[C@]12CCCC=C1N(Cc1cccc3ccccc13)C(=O)[C@H](CC(=O)NCc1ccccc1)C2	/	2.1	/
CCc1nnc(N2C(=O)c3ccccc3C2(O)c2ccccc2)s1 (centres undefined)	/	41.1*	/
COc1ccc(-c2ccc([C@H]3[C@@H](CO)N4C(=O)CN(Cc5ccc(F)cc5)C[C@@H]34)cc2)cc1	/	-9.9	0.0
C[C@H]1CN([C@@H](C)CO)C(=O)c2cc(NS(=O)(=O)c3ccc(F)cc3)ccc2O[C@@H]1CN(C)CC1CC1	2.1	6.5	-3.0
CN1C(=O)c2cc(NC(=O)C3CCCC3)ccc2OC[C@@H]2O[C@@H](CC(=O)Nc3ccccc3)CC[C@H]21	-5.3	-3.6	0.0
COCc1c(C(=O)OC)nnn1-c1ccccc1	129.8*	/	-0.6
CC(=O)N(C)C[C@@H]1Oc2cc(-c3ccccc3)ccc2S(=O)(=O)N([C@@H](C)CO)C[C@@H]1C	9.6	-5.5	0.5
Cc1ccccc1-c1ccc([C@@H]2[C@H](CO)N3CCCCN(C(=O)Nc4cccc(F)c4)C[C@@H]23)cc1	-120.0	37.7*	-0.8
CC1(c2ccccc2)CC(C)(C)N2C(=O)C3(C(C#N)=C(N)Oc4cc(O)ccc43)c3cccc1c32 (centres undefined)	87.1*	-2.8	/
COc1ccc(CNC(=O)C[C@H]2C[C@@H]3c4cc(NC(=O)NC5CCCC5)ccc4O[C@@H]3[C@@H](CO)O2)cc1	-2.8	0.9	0.1
COCCNC(=S)NCc1ccc2[nH]c3c(c2c1)CCCC3	3.6	32.9*	-0.1
SMILES	Statin myotox sup	DENV2 CPE rescue	E-selectin induc
CCC(=O)N1CC2(C1)CN(C(=O)Nc1ccc(F)cc1)[C@H](CO)c1c2c2ccc(OC)cc2n1C	/	79.8*	0.1
O=C(N[C@@H]1CC[C@@H](CCn2cc(C3CCCC3)nn2)O[C@H]1CO)c1cccnc1	/	29.3*	0.2
C[C@H](CO)N1C[C@H](C)[C@H](CN(C)Cc2ccc(Oc3ccccc3)cc2)Oc2ccc(NS(=O)(=O)c3ccc(F)cc3)cc2CC1=O	3.9	7.7	-0.2
Cc1cccn2c(=O)c3cc(C#N)c(=N)n(CCN4CCOCC4)c3nc12	104.1*	/	/
C[C@@H]1CN([C@H](C)CO)C(=O)c2cc(C#C[C@@H](C)O)cnc2O[C@@H]1CN(C)Cc1ccc(-c2ccccc2)cc1	-24.4	2.8	0.9
C[C@@H]1CCCCO[C@H](CN(C)C(=O)Nc2cccc3ccccc23)[C@H](C)CN([C@@H](C)CO)C(=O)c2cc(NC(=O)Nc3ccc4c(c3)OCO4)ccc2O1	122.2*	-3.7	0.0
CO[C@@H]1CN(C)C(=O)c2cc(NS(C)(=O)=O)ccc2OC[C@@H](C)N(C(=O)c2ccc3c(c2)OCO3)C[C@H]1C	-12.1	8.6	-0.1
C/C=C/c1cnc2c(c1)C(=O)N([C@@H](C)CO)C[C@@H](C)[C@H](CN(C)C(=O)CN1CCOCC1)O2	-3.4	1.8	0.9
O=C(NCCc1ccc(C(F)(F)F)cc1)C1COc2ccccc2O1 (centres undefined)	-3.5	4.3	0.0
O=C(NNS(=O)(=O)c1ccc(F)cc1)c1cccc(O)c1	3.0	6.0	/
C[C@@H]1CN([C@H](C)CO)C(=O)c2cc(NC(=O)Nc3ccc4c(c3)OCO4)ccc2O[C@@H](C)CCCCO[C@@H]1CN(C)S(=O)(=O)c1cn(C)cn1	/	1.2	-0.3
CNC[C@H]1OCCCC[C@H](C)Oc2ccc(NS(=O)(=O)c3c(C)noc3C)cc2C(=O)N([C@@H](C)CO)C[C@@H]1C	/	-9.0	-0.2
COc1ccc(OC)c(NC(=O)COC(=O)C2CCN(C(=O)c3ccc(Cl)cc3)CC2)c1	/	?	-0.2
C[C@@H]1CCCCO[C@H](CN(C)Cc2ccc(Cl)c(Cl)c2)[C@@H](C)CN([C@@H](C)CO)C(=O)c2cc(NS(=O)(=O)c3cn(C)cn3)ccc2O1	/	-7.3	-0.1
C[C@H](CO)N1C[C@H](C)[C@@H](CN(C)Cc2ccc(Cl)c(Cl)c2)Oc2ccc(NC(=O)CCC(F)(F)F)cc2CC1=O	?	-2.4	-8.1
Cc1noc(C)c1NC(=O)Nc1cccc2c1O[C@H](CN(C)S(=O)(=O)c1ccc(F)cc1)[C@H](C)CN([C@H](C)CO)C2=O	-16.7	-6.3	-3.1
CCCCn1c(N)c(N(CC)C(=O)c2cc(C)cc(C)c2)c(=O)[nH]c1=O	-2.7	35.0*	/
O=C(O)Cc1ccc(NC(=O)c2ccc(NC(=O)C3CC3)cc2)cc1	/	81.9*	-0.7
NC(=O)C1CCN(C(=O)c2ccccc2CCc2ccccc2)CC1	1.6	-2.6	0.5
C[C@H]1CN([C@@H](C)CO)C(=O)c2cc(NC(=O)CCC(F)(F)F)ccc2O[C@H]1CN(C)S(=O)(=O)c1ccccc1	7.8	8.5	-0.1
O=C(NCC12CC3CC(CC(C3)C1)C2)c1nn2c(c1Cl)NC(c1ccco1)CC2C(F)(F)F (centres undefined)	137.3*	/	/
C[C@H]1CN([C@@H](C)CO)C(=O)Cc2cc(NC(=O)C3CC3)ccc2O[C@H]1CN(C)S(=O)(=O)c1ccc(F)cc1	-12.1	10.2	0.1
CN1CCN(C(=O)C[C@H]2CC[C@H]3[C@@H](COC[C@@H](O)CN3S(=O)(=O)c3cccc(Cl)c3)O2)CC1	-16.7	76.2*	-0.1
C[C@H](CO)N1C[C@H](C)[C@H](CN(C)C(=O)Nc2ccccc2)Oc2ccc(NC(=O)Nc3ccc(C(F)(F)F)cc3)cc2C1=O	1.9	7.2	-0.7
COc1ccc(S(=O)(=O)N(C)C[C@@H]2Oc3c(NS(=O)(=O)c4ccc(F)cc4)cccc3C(=O)N([C@@H](C)CO)C[C@@H]2C)cc1	-2.9	-12.4	-3.6
SMILES	Statin myotox sup	DENV2 CPE rescue	E-selectin induc
COc1ccc(N2C(=O)c3ccc(NC(C)=O)cc3C2=O)cc1	-17.0	/	0.9
Cc1ccccc1S(=O)(=O)N1C[C@H](O)COC[C@H]2O[C@H](CC(=O)N3CCN(C)CC3)CC[C@@H]21	-7.1	-2.0	0.4
C[C@H](CO)N1C[C@H](C)[C@H](CN(C)C(=O)Nc2ccc3c(c2)OCO3)OCCCC[C@H](C)Oc2ccc(NC(=O)Nc3cccc4ccccc34)cc2C1=O	12.6	-0.7	0.2
O=C(OCC(=O)c1c[nH]c2ccccc12)c1cncc(Br)c1	3.4	-6.3	/
C[C@@H]1CN([C@@H](C)CO)C(=O)Cc2cc(NS(=O)(=O)c3cccs3)ccc2O[C@H]1CN(C)C(=O)Nc1ccc(F)cc1	-5.6	0.9	30.3*
O=C(c1cccc(F)c1)N1CCC2(CC1)NCCc1[nH]cnc12	0.9	5.0	/
COc1ccc(S(=O)(=O)N(C)C[C@@H]2Oc3ccc(NC(=O)Nc4ccc(F)cc4)cc3CC(=O)N([C@H](C)CO)C[C@@H]2C)cc1	-28.5	0.6	0.3
COc1ccc(S(=O)(=O)Nc2cc(C(=O)NCCC(C)C)ccc2N2CCOCC2)cc1	93.2*	/	/
O=C(C[C@H]1CC[C@H]2[C@@H](COC[C@@H](O)CN2C(=O)Nc2ccc(Cl)cc2)O1)NCC1CCCCC1	-22.4	4.4	0.0
C[C@H]1CN([C@@H](C)CO)C(=O)Cc2cc(NC(=O)Nc3ccc4c(c3)OCO4)ccc2O[C@H]1CN(C)Cc1ccc(-c2ccccc2)cc1	11.9	10.2	/
CCOc1ccccc1Nc1ncnc2ccc(Br)cc12	/	0.2	0.1

Bioassay records as filed in PubChem.
